Results on 1 compound are retold here after ChEMBL document CHEMBL5661970 (Cancer Res, 2006).

Data set [1] in a line: Apparent oral clearance in F344/N JcL-rnu athymic rat at 0.04 mg/kg, po measured upto 72 hrs by HPLC-MS/MS analysis. It is filed as ADME, organism-based. As to conditions: in vivo. The gist of the method: (§1)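 Female F344/N JcL-rnu rats, four per group, single p.o. dose suspended in 0.5% methyl cellulose. Tail-vein blood sampled at set times to 72 h. Serum spiked with internal standard, deproteinated with acetonitrile, analysed by HPLC-MS/MS. Parameters derived by noncompartmental analysis.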

Data set [2] deals with T1, Mitogen-activated protein kinase 1 (Homo sapiens, UniProt P28482). The experiment in a line: Inhibition of ERK2 phosphorylation in EGF-stimulated serum-starved human HUVEC cells by immunoblotting analysis. It is filed as cell-based. (In western blotting, separated proteins are transferred to a membrane and probed.)
Data set [3] deals with LS174T. Kind of data set: Antitumor activity against human LS174T cells xenografted in gamma-irradiation induced RH-rnu/rnu athymic rat assessed as tumor growth inhibition at 1.0 mg/kg, po administered once daily for 2 weeks and measured on day 14 relative to control. Format: functional. As to conditions: light or radiation study, 336 h, read-out: TGI. Put shortly:
(§2)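 Rats were γ-irradiated with 7 Gy whole body, and 24 h later received s.c. tumor cells. Fragments (20-30 mg) from ~1,500 mm3 tumors were then implanted s.c. into irradiated athymic rats. Oral dosing at 0.2 or 1 mg/kg or vehicle ran once daily for 2 weeks from day 0. Tumors were measured with calipers twice weekly (length×width²×0.5). TGI% was taken versus vehicle on day 14 (BxPC-3: day 13), with an unpaired t test on RTV.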
Background: In xenograft studies the graft and the host belong to different species.

Data set [4] has as its system Calu-6. The experiment in a line: Antitumor activity against human Calu-6 cells xenografted in RH-rnu/rnu athymic rat assessed as increased pericyte coverage at 0.2 mg/kg, po administered for 14 days by immunofluorescence staining analysis relative to control. Format: functional. As to conditions: time 14 day. Put shortly: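 Calu-6 xenografted athymic rats were randomized at 273-275 mm3 and dosed orally for 2 weeks. Paraffin sections were double-stained with anti-CD31 and Cy3-anti-α-smooth muscle actin. Pericyte-associated endothelial cells were counted in six fields per tumor, with six tumors per group and Dunnett's test.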

For data set [5], the system named is A549. Kind of data set: Antitumor activity against human A549 cells xenografted in F344/N Jcl-rnu athymic rat assessed as reduction in number of CD31-positive cells in viable regions of tumor at 0.2 mg/kg, po administered once daily for 7 days by immunofluorescence staining analysis relative to control. The conditions noted are these: time 7 day.
Data set [6] relates to HUVEC. The experiment in a line: Antiproliferative activity against bFGF-induced human HUVEC cells assessed as cell viability incubated for 72 hrs by WST-1 assay. (Tetrazolium assays rely on reduction of a dye to a coloured formazan, in cell work by metabolically active cells.)
Data set [7] concerns SK-HEP1. The experiment in a line: Antitumor activity against human SK-HEP1 cells xenografted in gamma-irradiation induced RH-rnu/rnu athymic rat assessed as tumor growth inhibition at 0.2 mg/kg, po administered once daily for 2 weeks and measured on day 14 relative to control. It is filed as functional. As to conditions: SK-HEP1, light or radiation study, 336 h, read-out: TGI.

A short description of data set [8]: Antitumor activity against human CGL-9 cells xenografted in gamma-irradiation induced RH-rnu/rnu athymic rat assessed as tumor growth inhibition at 1.0 mg/kg, po administered once daily for 2 weeks and measured on day 14 relative to control. Format: functional. The conditions noted are these: CGL-9, light or radiation study, 336 h, read-out: TGI. Put shortly:
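Human tumor cells inoculated s.c. in right flank of athymic rats 24 h after whole-body γ-irradiation (7 Gy, Co60); established ~1,500 mm3 tumors excised and 20-30 mg fragments implanted s.c. in irradiated rats. Oral dosing in 0.5% methyl cellulose vehicle from randomization (day 0). Tumor volume measured twice weekly by calipers, (length × width²) × 0.5; TGI% versus vehicle on day 14.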

The subject of data set [9] is LS174T. The experiment in a line: Antitumor activity against human LS174T cells xenografted in gamma-irradiation induced RH-rnu/rnu athymic rat assessed as tumor growth inhibition at 0.2 mg/kg, po administered once daily for 2 weeks and measured on day 14 relative to control. The conditions noted are these: light or radiation study, 336 h, read-out: TGI. It is filed as functional. Put shortly: as §2

Data set [10] is described as follows: Half life in F344/N JcL-rnu athymic rat at 5 mg/kg, po measured upto 72 hrs by HPLC-MS/MS analysis. Format: ADME, organism-based. The conditions noted are these: in vivo. The gist of the method: as §1
Data set [11] in a line: Apparent oral clearance in F344/N JcL-rnu athymic rat at 5 mg/kg, po measured upto 72 hrs by HPLC-MS/MS analysis. It is filed as ADME, organism-based. As to conditions: in vivo. The gist of the method: as §1
The test system of data set [12] is OVCAR-3. Kind of data set: Antitumor activity against human OVCAR-3 cells xenografted in gamma-irradiation induced RH-rnu/rnu athymic rat assessed as tumor growth inhibition at 0.2 mg/kg, po administered once daily for 2 weeks and measured on day 14 relative to control. It is filed as functional. As to conditions: OVCAR-3, light or radiation study, 336 h, read-out: TGI. Put shortly: as §2

In data set [13] the test system is Calu-6. The experiment in a line: Antitumor activity against human Calu-6 cells xenografted in RH-rnu/rnu athymic rat assessed as larger enclosed median lumen area by the halos in tumor by measuring vessel diameter at 0.2 mg/kg, po administered for 14 days by H33342 dye based fluorescence microscopic analysis. It is filed as functional. As to conditions: time 14 day. Put shortly:
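Calu-6 tumor-bearing athymic rats, three per group, received oral drug at 0.2 or 1 mg/kg or vehicle on days 0-13. They were killed 1 min after i.v. H33342 at 20 mg/kg on day 13. 10 µm cryosections were cut from five tumor levels at least 200 µm apart and examined under UV epifluorescence. The major axis of fluorescent halos around vessels was measured by image analysis, with a Mann-Whitney test.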

The subject of data set [14] is CAKI-1. The experiment in a line: Antitumor activity against human CAKI-1 cells xenografted in gamma-irradiation induced RH-rnu/rnu athymic rat assessed as tumor growth inhibition at 0.2 mg/kg, po administered once daily for 2 weeks and measured on day 14 relative to control. It is filed as functional. As to conditions: CAKI-1, light or radiation study, 336 h, read-out: TGI. The gist of the method:
as §2

Data set [15] deals with PC-3. Kind of data set: Antitumor activity against human PC-3 cells xenografted in gamma-irradiation induced RH-rnu/rnu athymic rat assessed as tumor growth inhibition at 1.0 mg/kg, po administered once daily for 2 weeks and measured on day 14 relative to control. It is filed as functional. As to conditions: PC-3, light or radiation study, 336 h, read-out: TGI.
The target in data set [16] is Insulin-like growth factor 1 receptor (Homo sapiens, UniProt P08069). The experiment in a line: Inhibition of IGF-1R (unknown origin) in presence of ATP. The gist of the method: (§3)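 Cell-free kinase assay using recombinant tyrosine kinases with 1 μmol/L ATP, run in quadruplicate. IC50 values determined.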
The subject of data set [17] is Calu-6. The experiment in a line: Antitumor activity against human Calu-6 cells xenografted in RH-rnu/rnu athymic rat assessed as decrease in capillary permeability in tumor at 1.0 mg/kg, po measured on day 13 by DCE-MRI analysis relative to control. Format: functional. Further details: scale not given: the % may be the effect or the level left.
Data set [18] concerns SK-OV-3. Kind of data set: Antitumor activity against human SK-OV-3 cells xenografted in gamma-irradiation induced RH-rnu/rnu athymic rat assessed as tumor growth inhibition at 0.2 mg/kg, po administered once daily for 2 weeks and measured on day 14 relative to control. As to conditions: SK-OV-3, light or radiation study, 336 h, read-out: TGI. It is filed as functional.
Data set [19] concerns the target T1, Mitogen-activated protein kinase 1. Kind of data set: Inhibition of ERK2 phosphorylation in bFGF-stimulated serum-starved human HUVEC cells by immunoblotting analysis. It is filed as cell-based.
The target of data set [20] is Insulin receptor (Homo sapiens, UniProt P06213). Kind of data set: Inhibition of insulin-R (unknown origin) in presence of ATP. Put shortly: as §3
In data set [21] the test system is Calu-6. The experiment in a line: Antitumor activity against human Calu-6 cells xenografted in RH-rnu/rnu athymic rat assessed as decrease in capillary permeability in tumor at 1 mg/kg, po measured on day 2 by DCE-MRI analysis relative to control. Further details: scale not given: the % may be the effect or the level left.
Data set [22] relates to Calu-6. Kind of data set: Antitumor activity against human Calu-6 cells xenografted in RH-rnu/rnu athymic rat assessed as decreased microvessel density at 0.2 mg/kg, po administered for 14 days by immunofluorescence staining analysis relative to control. The conditions noted are these: time 14 day. Also on record: scale not given: the % may be the effect or the level left. It is filed as functional.

SMILES strings stand for the structures. Active and inactive are the calls of the source. The rule behind the calls is not given here.

T1 sequence (P28482 whole entry): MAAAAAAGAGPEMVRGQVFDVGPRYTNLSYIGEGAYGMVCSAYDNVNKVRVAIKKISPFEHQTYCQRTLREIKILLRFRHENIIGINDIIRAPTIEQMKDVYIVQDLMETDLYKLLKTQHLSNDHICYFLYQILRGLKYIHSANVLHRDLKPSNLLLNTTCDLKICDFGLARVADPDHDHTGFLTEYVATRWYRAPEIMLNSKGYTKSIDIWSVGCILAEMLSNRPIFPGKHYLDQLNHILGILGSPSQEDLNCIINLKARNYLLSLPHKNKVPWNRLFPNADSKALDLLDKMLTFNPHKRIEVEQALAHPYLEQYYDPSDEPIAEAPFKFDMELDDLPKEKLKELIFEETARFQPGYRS
Sequence of Insulin-like growth factor 1 receptor (P08069 31-736 limits assumed): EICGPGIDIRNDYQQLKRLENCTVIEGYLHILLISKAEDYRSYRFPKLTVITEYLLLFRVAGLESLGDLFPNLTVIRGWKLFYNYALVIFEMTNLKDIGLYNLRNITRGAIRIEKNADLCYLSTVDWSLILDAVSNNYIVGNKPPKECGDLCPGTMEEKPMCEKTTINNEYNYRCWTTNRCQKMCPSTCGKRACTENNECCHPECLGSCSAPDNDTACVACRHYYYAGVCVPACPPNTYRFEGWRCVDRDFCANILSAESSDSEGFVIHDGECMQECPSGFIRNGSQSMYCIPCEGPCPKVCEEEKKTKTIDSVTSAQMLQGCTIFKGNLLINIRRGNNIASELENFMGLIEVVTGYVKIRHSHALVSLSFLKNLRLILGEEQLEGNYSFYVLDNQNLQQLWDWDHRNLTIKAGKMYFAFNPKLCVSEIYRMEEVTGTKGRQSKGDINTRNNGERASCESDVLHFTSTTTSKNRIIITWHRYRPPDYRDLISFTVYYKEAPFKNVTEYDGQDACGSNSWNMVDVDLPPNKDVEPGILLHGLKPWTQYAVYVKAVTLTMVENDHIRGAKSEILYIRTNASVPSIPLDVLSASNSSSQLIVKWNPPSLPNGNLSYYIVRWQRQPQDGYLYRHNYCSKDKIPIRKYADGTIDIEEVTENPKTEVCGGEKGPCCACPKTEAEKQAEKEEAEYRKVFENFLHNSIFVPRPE
Sequence of Insulin-like growth factor 1 receptor (P08069 741-1367 limits assumed): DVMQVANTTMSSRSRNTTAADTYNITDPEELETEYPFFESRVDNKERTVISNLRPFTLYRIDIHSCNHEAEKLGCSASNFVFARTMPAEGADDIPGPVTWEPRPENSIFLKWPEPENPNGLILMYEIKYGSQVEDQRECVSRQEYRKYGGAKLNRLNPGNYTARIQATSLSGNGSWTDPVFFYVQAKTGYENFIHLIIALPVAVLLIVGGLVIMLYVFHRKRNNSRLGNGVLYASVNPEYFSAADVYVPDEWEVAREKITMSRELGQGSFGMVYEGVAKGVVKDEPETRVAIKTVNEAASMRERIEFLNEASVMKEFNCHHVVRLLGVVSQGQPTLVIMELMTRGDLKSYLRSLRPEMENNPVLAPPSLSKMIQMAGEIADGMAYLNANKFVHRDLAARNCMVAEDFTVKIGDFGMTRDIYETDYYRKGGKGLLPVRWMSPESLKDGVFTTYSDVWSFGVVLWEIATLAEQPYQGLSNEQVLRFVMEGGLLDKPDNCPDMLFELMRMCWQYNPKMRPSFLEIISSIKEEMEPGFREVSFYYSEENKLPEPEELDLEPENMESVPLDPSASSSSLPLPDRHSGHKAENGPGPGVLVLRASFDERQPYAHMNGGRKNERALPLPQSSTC
Sequence of Insulin receptor (P06213 28-758 limits assumed): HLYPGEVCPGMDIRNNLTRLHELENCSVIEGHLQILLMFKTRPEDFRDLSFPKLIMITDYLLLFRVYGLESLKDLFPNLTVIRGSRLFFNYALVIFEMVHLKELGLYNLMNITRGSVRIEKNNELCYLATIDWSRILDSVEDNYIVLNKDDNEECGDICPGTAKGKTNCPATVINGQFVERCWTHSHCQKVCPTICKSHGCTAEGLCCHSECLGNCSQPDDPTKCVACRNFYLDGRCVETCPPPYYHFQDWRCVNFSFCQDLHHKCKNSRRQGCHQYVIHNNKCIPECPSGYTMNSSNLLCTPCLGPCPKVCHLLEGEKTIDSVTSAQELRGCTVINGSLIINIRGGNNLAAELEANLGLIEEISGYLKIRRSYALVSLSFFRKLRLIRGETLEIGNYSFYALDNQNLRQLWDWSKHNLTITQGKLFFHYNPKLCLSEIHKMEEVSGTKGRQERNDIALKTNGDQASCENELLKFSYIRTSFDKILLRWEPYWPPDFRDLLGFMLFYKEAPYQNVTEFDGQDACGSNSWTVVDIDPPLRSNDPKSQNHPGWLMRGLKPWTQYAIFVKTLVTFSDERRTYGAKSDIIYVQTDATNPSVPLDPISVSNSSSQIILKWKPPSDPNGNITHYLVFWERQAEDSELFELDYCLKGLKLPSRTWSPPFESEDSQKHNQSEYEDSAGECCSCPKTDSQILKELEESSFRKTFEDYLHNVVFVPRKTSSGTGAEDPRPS
Sequence of Insulin receptor (P06213 763-1382 limits assumed): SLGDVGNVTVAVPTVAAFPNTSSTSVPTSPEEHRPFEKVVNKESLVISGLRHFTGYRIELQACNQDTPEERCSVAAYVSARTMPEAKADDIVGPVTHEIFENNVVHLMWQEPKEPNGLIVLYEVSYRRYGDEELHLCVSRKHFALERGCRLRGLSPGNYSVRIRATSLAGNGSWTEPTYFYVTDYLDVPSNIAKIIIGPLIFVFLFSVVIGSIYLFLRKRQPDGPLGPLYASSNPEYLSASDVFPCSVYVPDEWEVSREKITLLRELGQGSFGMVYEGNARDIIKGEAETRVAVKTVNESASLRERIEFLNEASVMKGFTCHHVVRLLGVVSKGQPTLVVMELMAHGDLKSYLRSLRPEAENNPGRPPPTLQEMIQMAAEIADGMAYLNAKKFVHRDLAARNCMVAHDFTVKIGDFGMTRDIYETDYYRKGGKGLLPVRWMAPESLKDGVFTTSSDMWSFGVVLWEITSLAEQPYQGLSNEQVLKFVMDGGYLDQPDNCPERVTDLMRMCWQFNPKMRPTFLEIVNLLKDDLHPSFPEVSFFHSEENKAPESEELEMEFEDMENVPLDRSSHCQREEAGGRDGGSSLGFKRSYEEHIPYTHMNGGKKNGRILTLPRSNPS

Take `COc1cc2nccc(Oc3ccc(NC(=O)Nc4cc(C)on4)c(Cl)c3)c2cc1OC` [TIVOZANIB]: the CL/F in data set [1] was 2.03 mL/min/kg; in data set [11], 1.88 mL/min/kg. The inhibition result in data set [2] and in data set [19] was “inactive” throughout. Besides, the inhibition in vivo at 1 mg/kg in [3] stood at 99.7%; in [8], 96.2%; in data set [15] it was 95.9%. The Activity in [4] is given as 29.6%; in [5], 20.7%; in data set [13], 57.9 um; in data set [17] it was 61%; in data set [21], 55%; in data set [22], 42.5%. Besides, the IC50 in data set [6] is above 300 nM; in data set [16] it was above 1000 nM; in data set [20], above 1000 nM. Moreover, the inhibition in vivo at 0.2 mg/kg was 59.4% in data set [7]; 85.7% in [9]; 25% in data set [12]; 26.9% in data set [14]; 93.4% in data set [18]. In addition, the half-life in data set [10] is 7.94 h.

As usually defined, the CL/F is clearance divided by bioavailability, as obtained after extravascular dosing. By IC50 is commonly meant the concentration needed to halve the response being measured. One may read the half-life as the time in which the quantity being followed falls by half.
